Assay results reported in ChEMBL document CHEMBL5303300, “EUbOPEN Chemogenomics Library - Multiplex” (2023).
“And” between values parts separate entries of the source, which are not always exact repeats. Equal values may be shown once.

System: U2OS
Assay: Multiplex assay against U2OS
Format: toxicity, cell-based
Details: human, number of replicates 2
Method in brief: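 Hoechst33342, BioTracker Green Microtubule Cytoskeleton Dye, MitoTracker Red and Annexin V Alexa Fluor 680 were added to live cells at seeding, and imaging on a CQ1 microscope at 37°C and 5% CO2 followed compound addition. Gating by CellPathfinder machine learning separated cells into Hoechst high-intensity objects or normal cells, then normal cells into healthy, pyknosed or fragmented nuclei, then pyknosed cells into mitotic or apoptotic. Per cents of healthy-nucleus cells are reported for the tubulin, mitochondrial-mass and membrane-permeability phenotypes.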

[1] = 12 h, 1 µM, compound concentration 1 uM
[2] = 12 h, 10 µM, compound concentration 10 uM
[3] = 24 h, 1 µM, compound concentration 1 uM
[4] = 24 h, 10 µM, compound concentration 10 uM
[5] = 48 h, 1 µM, compound concentration 1 uM
[6] = 48 h, 10 µM, compound concentration 10 uM

## COc1cc(N(C)c2ccnc3ccc(C(F)(F)F)cc23)cc(OC)c1OC
[1]
  Population Apoptotic (%): 75% and 100%
  Population Healthy Nuclei (%): 84% and 54%
  Population Hoechst High Intensity Objects (%): 0%
  Population Membrane Permeable-Phenotype (%): 2% and 8%
  Population Mitochondria Different-Phenotype (%): 3% and 0%
  Population Mitotic Cells (%): 25% and 0%
  Population Normal (%): 100%
  Population Pyknosed Nuclei (%): 10% and 22%
  Population Tubulin-Different-Phenotype (%): 76% and 50%
[2]
  Population Apoptotic (%): 50% and 51%
  Population Healthy Nuclei (%): 65% and 78%
  Population Hoechst High Intensity Objects (%): 0%
  Population Membrane Permeable-Phenotype (%): 10% and 4%
  Population Mitochondria Different-Phenotype (%): 10% and 5%
  Population Mitotic Cells (%): 50% and 48%
  Population Normal (%): 100%
  Population Pyknosed Nuclei (%): 6% and 16%
  Population Tubulin-Different-Phenotype (%): 26% and 34%
[3]
  Population Apoptotic (%): 100% and 86%
  Population Fragmented Nuclei (%): 10% and 3%
  Population Healthy Nuclei (%): 75% and 92%
  Population Hoechst High Intensity Objects (%): 0%
  Population Membrane Permeable-Phenotype (%): 0%
  Population Mitochondria Different-Phenotype (%): 4% and 0%
  Population Mitotic Cells (%): 0% and 13%
  Population Normal (%): 100%
  Population Pyknosed Nuclei (%): 14% and 4%
  Population Tubulin-Different-Phenotype (%): 57% and 76%
[4]
  Population Apoptotic (%): 66% and 75%
  Population Healthy Nuclei (%): 65% and 79%
  Population Hoechst High Intensity Objects (%): 0%
  Population Membrane Permeable-Phenotype (%): 0% and 5%
  Population Mitochondria Different-Phenotype (%): 14% and 9%
  Population Mitotic Cells (%): 33% and 24%
  Population Normal (%): 100%
  Population Pyknosed Nuclei (%): 9% and 15%
  Population Tubulin-Different-Phenotype (%): 47% and 45%
[5]
  Population Apoptotic (%): 75% and 73%
  Population Fragmented Nuclei (%): 11% and 3%
  Population Healthy Nuclei (%): 80% and 90%
  Population Hoechst High Intensity Objects (%): 0%
  Population Membrane Permeable-Phenotype (%): 2% and 1%
  Population Mitochondria Different-Phenotype (%): 2% and 0%
  Population Mitotic Cells (%): 25% and 26%
  Population Normal (%): 100%
  Population Pyknosed Nuclei (%): 7% and 6%
  Population Tubulin-Different-Phenotype (%): 76% and 84%
[6]
  Population Apoptotic (%): 66% and 72%
  Population Healthy Nuclei (%): 58% and 87%
  Population Hoechst High Intensity Objects (%): 0%
  Population Membrane Permeable-Phenotype (%): 11% and 3%
  Population Mitochondria Different-Phenotype (%): 14% and 4%
  Population Mitotic Cells (%): 33% and 27%
  Population Normal (%): 100%
  Population Pyknosed Nuclei (%): 26% and 9%
  Population Tubulin-Different-Phenotype (%): 40% and 49%

## CS(=O)(=O)c1ccc(C(=O)Nc2ccc(F)c(COc3ccc(Br)cc3CNCCO)c2)c(Cl)c1.O=CO
[1]
  Population Apoptotic (%): 50% and 63%
  Population Healthy Nuclei (%): 75% and 84%
  Population Hoechst High Intensity Objects (%): 0%
  Population Mitotic Cells (%): 50% and 36%
[2]
  Population Apoptotic (%): 85% and 58%
  Population Healthy Nuclei (%): 80% and 77%
  Population Hoechst High Intensity Objects (%): 2% and 0%
  Population Mitotic Cells (%): 14% and 41%
[3]
  Population Apoptotic (%): 62% and 73%
  Population Healthy Nuclei (%): 74% and 90%
  Population Hoechst High Intensity Objects (%): 0%
  Population Mitotic Cells (%): 37% and 26%
[4]
  Population Apoptotic (%): 90% and 71%
  Population Healthy Nuclei (%): 68%
  Population Hoechst High Intensity Objects (%): 0%
[5]
  Population Apoptotic (%): 83%
  Population Healthy Nuclei (%): 81% and 87%
  Population Hoechst High Intensity Objects (%): 0%
  Population Mitotic Cells (%): 16%
[6]
  Population Apoptotic (%): 66% and 89%
  Population Healthy Nuclei (%): 45% and 67%
  Population Hoechst High Intensity Objects (%): 0%
